Results from different studies.
Each line is one published result; the experiments were not run side by side.
Target: Cyclin-dependent kinase 2 (CDK2, Homo sapiens, UniProt P24941)
Method: competition with immobilised ligand

SMILES | effect on | concentration | remaining binding
O=C(c1ccc(Nc2ncc(Cl)c(-c3cc4ccccc4s3)n2)cc1)N1CCC(N2CCCC2)CC1 | binding | 1 µM | 12%
CO[C@H]1CC[C@H](CNc2ccc(S(=O)(=O)NC(=O)c3ccc(N4CCN(CC5=C(c6ccc(Cl)cc6)CC(C)(C)CC5)CC4)cc3Oc3cnc4[nH]ccc4c3)cc2[N+](=O)[O-])CC1 | cell-free assay | 1 µM | 100%
c1cncc(-c2cccc(Nc3nccc(NC4CCCCC4)n3)c2)c1 | binding | 10 µM | 81%
Nc1ncc2c(n1)-c1c([nH]c3ccc(C#CC4CC4)cc13)CCCC2 | binding | 1 µM | 85%
CC(C)(C)c1ccc(-c2nc(CBr)nn2-c2cccc(O)c2)cc1 | cell-free assay | 10 µM | 90%
O=C(c1ccc(Nc2nccc(-c3cc4ccccc4s3)n2)cc1)N1CCC(N2CCCC2)CC1 | binding | 1 µM | 84%
COc1cnc(Nc2cccc(S(N)(=O)=O)c2)nc1N1CCN(c2ccccc2)C(=O)C1 | binding | 1 µM | 97%
COc1ccc2cc(OCC3(C(=O)O)CN(C(=O)c4ccc(F)cc4)C3)ccc2c1 | cell-free assay | 1 µM | 91%
Cc1cnc(Nc2ccc(C(=O)N3CCC(N4CCCC4)CC3)cc2)nc1-c1cc2ccccc2s1 | binding | 1 µM | 35%
C[C@@H]1CN(c2ccc3ncc(-c4ccc5[nH]nc(C6CC6)c5c4)n3n2)C[C@H](C)O1 | binding | 50 nM | 100%
CNC(=O)[C@@H]1CC[C@@H](n2c(-c3ccc4cnccc4c3)nc3ccc(C(=O)NCc4cccc(C(N)=O)c4)cc32)C1 | binding | 1 µM | 100%
O=C(Nc1c[nH]nc1C(=O)NC1CCNCC1)c1cc(F)cc(F)c1 | binding | 1 µM | 98%
O=C(O)c1cc(-c2ccc(C3CCNCC3)cc2)c2ccc(-c3ccc(C(F)(F)F)cc3)cc2c1 | cell-free assay | 1 µM | 100%
CN(CCCC(F)(F)F)c1nccc(-c2cnn3ncccc23)n1 | binding | 1 µM | 100%
C[C@H](c1ccc(F)cc1)N(Cc1cccc(C(=O)O)c1)C(=O)c1cnc2ccccc2c1 | cell-free assay | 1 µM | 100%
N#Cc1ccccc1CSc1nnc2c(n1)[nH]c1ccccc12 | binding | 10 µM | 82%
